Series [1] relates to tyrosinase. The series can be described thus: Glycosylation analysis of tyrosinase. In kind it is cell-based, mouse. The conditions noted are these: forskolin-supplemented medium, Endo H digestion.
Series [2] deals with melan-a melanocytes. The series can be described thus: Confocal immunofluorescence microscopy of tyrosinase localization. In kind it is cell-based, mouse.
In another series the test system is MITF, tyrosinase, TRP-1. The class given is cell-based, mouse. The note with it: 1 day, forskolin-supplemented medium. The essentials:
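Melan-a cells were co-treated with 1 μM forskolin, with or without the test compound, for 1 day. Proteins were extracted in PhosphoSafe buffer, run on 10% SDS-PAGE, semidry-transferred to PVDF and blocked in 3% BSA. Blots were probed for tyrosinase, TRP-1, TRP-2, MITF and β-actin, then HRP secondary antibodies (1 h, room temperature). Detection was by ECL, with stripping before reprobing.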

In series [3] the test system is melan-a melanocytes. The series can be described thus: Sulforhodamine B cytotoxicity assay. In kind it is cell-based, mouse. The note with it: 3 days, with or without forskolin. In short, it runs like this: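 Melan-a cells in RPMI-1640 with 5% FBS and antibiotics were seeded at 20 000 cells/0.1 mL/well. They were exposed to the test compound for 72 h in medium with 20 nM TPA, 1 μM forskolin, or vehicle alone. Viability was read by the sulforhodamine B colorimetric assay. Values are mean ± SD of triplicate experiments.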

The next series deals with T1, melan-a tyrosinase (Mus musculus, UniProt P11344).
T1 sequence (P11344 19-533): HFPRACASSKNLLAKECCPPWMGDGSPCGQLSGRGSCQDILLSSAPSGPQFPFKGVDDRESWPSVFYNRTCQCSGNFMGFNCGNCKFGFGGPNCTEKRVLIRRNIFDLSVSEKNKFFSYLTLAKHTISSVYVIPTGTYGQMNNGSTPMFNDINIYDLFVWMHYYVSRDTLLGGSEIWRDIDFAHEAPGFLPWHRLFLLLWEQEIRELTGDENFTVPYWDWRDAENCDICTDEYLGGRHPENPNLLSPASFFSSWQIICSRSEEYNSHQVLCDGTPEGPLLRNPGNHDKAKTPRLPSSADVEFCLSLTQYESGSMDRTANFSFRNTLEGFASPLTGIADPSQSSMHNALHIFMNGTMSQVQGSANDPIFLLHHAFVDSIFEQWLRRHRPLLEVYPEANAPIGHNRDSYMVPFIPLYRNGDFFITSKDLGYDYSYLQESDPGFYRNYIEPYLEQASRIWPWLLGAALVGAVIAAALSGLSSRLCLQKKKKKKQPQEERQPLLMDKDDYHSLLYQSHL
In kind it is biochemical. The conditions noted are these: for type of tyrosinase inhibition: Lineweaver–Burk plot, L-DOPA.

For a further series, the system named is tyrosinase/TRP-1 complex. As to the kind of experiment: Co-immunoprecipitation with antibody against TRP-1. In kind it is cell-based, mouse. The conditions noted are these: 3 days, forskolin-supplemented medium.
For series [4], the target named is T2, tyrosinase (Mus musculus, UniProt P11344).
T2 sequence (P11344 19-533): T1 sequence (P11344 19-533)
As to the kind of experiment: Tyrosinase activity in treated melan-a cells. In kind it is cell-based. The conditions noted are these: 60 μM, 3 days, 20 nM TPA; TPA alone 100%.

Results on 3 compounds are retold here after publication PMC4076036 (Journal of Natural Products, 2014).

Structures are written as SMILES.

As for `OC[C@H]1O[C@@H](Oc2c(O)cc(O)cc2/C=C/c2ccc(O)cc2)[C@H](O)[C@@H](O)[C@@H]1O` [Compound 1, 2,3,5,4′-Tetrahydroxystilbene-2-O-β-D-glucopyranoside], the “immature Endo H-sensitive form of tyrosinase” value in the series on tyrosinase [1] is listed as “No immature Endo H-sensitive form of tyrosinase was present”. In the series on melan-a melanocytes [2] (60 μM, 3 days), the “tyrosinase localization (calnexin/ER, Lamp-1/lysosome)” value is “no aberrant tyrosinase is trapped in the ER and lysosome”. For the same compound, in the series on MITF, tyrosinase, TRP-1, the TRP-1 expression result is reported as “not prominent”, the “expression of MITF” value is “suppressed” and the expression of tyrosinase result is given as “suppressed”. Besides, the cytotoxic effect entry in the series on melan-a melanocytes [3] is “did not exert any cytotoxic effect”. The “type of tyrosinase inhibition” value at melan-a tyrosinase was “noncompetitive”. The “reversibility of binding to tyrosinase” value at melan-a tyrosinase (tyrosinase mixed with compound 24 h prior to kinetic analysis) was “likely reversible”. Besides, in the series on tyrosinase/TRP-1 complex, the “tyrosinase co-immunoprecipitated with TRP-1” value is listed as “reduction of immunoprecipitated tyrosinase”. In addition, the tyrosinase activity at tyrosinase [4] is given as 65%.

On to `CC(=O)[C@H]1CC[C@H]2[C@@H]3CCC4=CC(=O)CC[C@]4(C)[C@H]3CC[C@]12C` [progesterone], for which, in the series with melan-a melanocytes [2] (15 μM, 4 days), the “colocalization of tyrosinase and Lamp-1” value was “Colocalization of both tyrosinase and Lamp-1 were also observed”.

`Oc1ccc(/C=C/c2cc(O)cc(O)c2)cc1` [resveratrol, reference compound]: in the series on melan-a melanocytes [2] (85 μM, 1 day, positive control), the “colocalization of calnexin and tyrosinase” value is recorded as “clearly colocalize to the ER”. Besides, on melan-a tyrosinase, the Vmax was 2.5 × 10^–4 ΔA490/s and the “type of tyrosinase inhibition” value is recorded as “noncompetitive”.
